Data: ChEMBL document CHEMBL1932985, “Identification of biaryl sulfone derivatives as antagonists of the histamine H₃ receptor: discovery of (R)-1-(2-(4'-(3-methoxypropylsulfonyl)biphenyl-4-yl)ethyl)-2-methylpyrrolidine (APD916)” (Bioorg Med Chem Lett, 2012)

Key:
[1] = system: Mus musculus; experiment: Volume of distribution at steady state in mouse at 3 mg/kg, po by LC-MS/MS analysis; type: ADME, organism-based; set-up: dose 3 mg/kg, route oral; conditions: in vivo
[2] = Plasma protein binding in human; type: ADME, cell-free; conditions: read-out: PPB (converted)
[3] = Tmax in dog at 3 mg/kg, po by LC-MS/MS analysis; type: ADME, organism-based, Canis lupus familiaris; set-up: dose 3 mg/kg, route oral; conditions: in vivo
[4] = system: Canis lupus familiaris; experiment: Cardiotoxicity in dog assessed as increase in mean arterial blood pressure at 10 to 30 mg/kg, po after 60 mins; conditions: in vivo, 1 h
[5] = system: Canis familiaris; experiment: Volume of distribution at steady state in dog at 3 mg/kg, po by LC-MS/MS analysis; type: ADME, organism-based, Canis lupus familiaris; set-up: dose 3 mg/kg, route oral; conditions: in vivo
[6] = Cmax in dog at 3 mg/kg, po by LC-MS/MS analysis; type: ADME, organism-based, Canis lupus familiaris; set-up: dose 3 mg/kg, route oral; conditions: in vivo
[7] = system: Rattus norvegicus; experiment: Inhibition of RAMH-induced dipsogenia in Sprague-Dawley rat at 0.6 mg/kg, po administered 6 hrs prior to RAMH challenge measured up to 20 mins; type: functional
Summary of the method: (§1)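 Rats given compound orally 0.5 h (or, for duration of action, at selected times up to 6 h) before RAMH 10 mg/kg SC; water consumed over 20 min measured. Screening doses 1 or 0.3 mg/kg PO, also 0.1 mg/kg; duration study at 0.6 mg/kg PO. MED = minimum dose fully inhibiting drinking; means ± SEM.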

[8] = target: Cytochrome P450 3A4 (Homo sapiens, UniProt P08684); experiment: Inhibition of CYP3A4; type: ADME
Summary of the method: (§2)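 Inhibition tested against five major CYP isoforms; IC50 determined.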

[9] = Half life in dog at 3 mg/kg, po by LC-MS/MS analysis; type: ADME, organism-based, Canis lupus familiaris; set-up: dose 3 mg/kg, route oral; conditions: in vivo
[10] = target: Voltage-gated inwardly rectifying potassium channel KCNH2 (Homo sapiens, UniProt Q12809); experiment: Inhibition of human ERG by patch-clamp assay
[11] = Half life in monkey at 3 mg/kg, po by LC-MS/MS analysis; type: ADME, organism-based, Macaca mulatta; set-up: dose 3 mg/kg, route oral; conditions: rhesus monkey, in vivo
[12] = system: Rhesus monkey; experiment: Hepatic blood flow in monkey at 3 mg/kg, po by LC-MS/MS analysis; type: ADME, organism-based, Macaca mulatta, Liver; set-up: dose 3 mg/kg, route oral; conditions: in vivo
[13] = system: Rattus norvegicus; experiment: Volume of distribution at steady state in Sprague-Dawley rat at 3 mg/kg, po by LC-MS/MS analysis; type: ADME, organism-based; set-up: dose 3 mg/kg, route oral; conditions: in vivo
[14] = target: T1, Cytochrome P450 1A2 (Homo sapiens, UniProt P05177); experiment: Inhibition of CYP1A2; type: ADME; summary of the method: as §2
T1 sequence (P05177 whole entry): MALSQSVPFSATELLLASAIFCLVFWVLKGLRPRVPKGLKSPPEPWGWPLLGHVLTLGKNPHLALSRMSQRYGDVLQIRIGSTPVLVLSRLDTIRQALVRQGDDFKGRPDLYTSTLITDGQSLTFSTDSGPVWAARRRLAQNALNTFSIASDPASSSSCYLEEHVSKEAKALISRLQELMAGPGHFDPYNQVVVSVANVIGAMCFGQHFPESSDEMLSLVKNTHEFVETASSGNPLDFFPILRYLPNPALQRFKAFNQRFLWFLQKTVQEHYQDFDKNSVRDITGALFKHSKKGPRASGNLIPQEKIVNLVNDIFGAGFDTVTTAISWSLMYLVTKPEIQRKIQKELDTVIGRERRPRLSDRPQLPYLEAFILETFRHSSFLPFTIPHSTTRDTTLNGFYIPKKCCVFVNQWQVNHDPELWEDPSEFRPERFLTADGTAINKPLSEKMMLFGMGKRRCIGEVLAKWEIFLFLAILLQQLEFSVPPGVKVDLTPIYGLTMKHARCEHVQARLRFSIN

[15] = system: Rattus norvegicus; experiment: Volume of distribution at steady state in Sprague-Dawley rat at 3 mg/kg, po and iv by LC-MS/MS analysis; type: ADME, organism-based; set-up: dose 3 mg/kg, route oral; conditions: in vivo
Summary of the method: (§3)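 Rats were given the compound both IV and PO in a routine PK study. Tmax came from the PO arm and Vss from the IV arm.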

[16] = Cmax in monkey at 3 mg/kg, po by LC-MS/MS analysis; type: ADME, organism-based, Macaca mulatta; set-up: dose 3 mg/kg, route oral; conditions: rhesus monkey, in vivo
[17] = target: T2, Histamine H3 receptor (Homo sapiens, UniProt Q9Y5N1); experiment: Inverse agonist activity at human cloned histamine H3 receptor by [35S]GTPgammaS binding assay; type: functional
[18] = Half life in mouse at 3 mg/kg, po by LC-MS/MS analysis; type: ADME, organism-based; set-up: dose 3 mg/kg, route oral; conditions: in vivo
[19] = Clearance in mouse at 3 mg/kg, po by LC-MS/MS analysis; type: ADME, organism-based; set-up: dose 3 mg/kg, route oral; conditions: in vivo
[20] = Oral bioavailability in mouse at 3 mg/kg by LC-MS/MS analysis; type: ADME, organism-based; conditions: in vivo
[21] = Clearance in dog at 3 mg/kg, po by LC-MS/MS analysis; type: ADME, organism-based, Canis lupus familiaris; set-up: dose 3 mg/kg, route oral; conditions: in vivo
[22] = target: Cytochrome P450 2C19 (Homo sapiens, UniProt P33261); experiment: Inhibition of CYP2C19; type: ADME; summary of the method: as §2
[23] = Plasma protein binding in rat; type: ADME, cell-free; conditions: read-out: PPB (converted)
[24] = Half life in Sprague-Dawley rat at 3 mg/kg, po by LC-MS/MS analysis; type: ADME, organism-based; set-up: dose 3 mg/kg, route oral; conditions: in vivo
[25] = system: Canis lupus familiaris; experiment: Cardiotoxicity in dog assessed as increase in mean arterial blood pressure at 10 to 30 mg/kg, po; conditions: in vivo
[26] = Tmax in monkey at 3 mg/kg, po by LC-MS/MS analysis; type: ADME, organism-based, Macaca mulatta; set-up: dose 3 mg/kg, route oral; conditions: rhesus monkey, in vivo
[27] = Oral bioavailability in monkey at 3 mg/kg by LC-MS/MS analysis; type: ADME, organism-based, Macaca mulatta; conditions: rhesus monkey, in vivo
[28] = Ratio of drug level in brain to plasma in Sprague-Dawley rat at 3 mg/kg, po and iv after 0.75 to 3 hrs by LC-MS/MS analysis; type: ADME, organism-based; set-up: dose 3 mg/kg, route oral; conditions: read-out: BPR
Summary of the method: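 Brain (µg/mg) and plasma (µg/mL) levels were measured after oral dosing, with three rats per time point. The b/p ratio was the mean of the nine individual ratios.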

[29] = Half life in Sprague-Dawley rat at 3 mg/kg, iv by LC-MS/MS analysis; type: ADME, organism-based; set-up: dose 3 mg/kg, route intravenous; conditions: in vivo
Summary of the method: (§4)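 Rat PK after IV and PO dosing; plasma Cmax, Tmax, IV half-life and Vss determined; oral bioavailability from AUCpo/AUCiv. Metabolite exposure determined after a 3 mg/kg PO parent dose.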

[30] = system: Rattus norvegicus; experiment: Inhibition of RAMH-induced dipsogenia in po dosed Sprague-Dawley rat administered 30 mins prior to RAMH challenge measured up to 20 mins; type: functional; conditions: read-out: MED; summary of the method: as §1
[31] = system: Mus musculus; experiment: Hepatic blood flow in mouse at 3 mg/kg, po by LC-MS/MS analysis; type: ADME, organism-based, Liver; set-up: dose 3 mg/kg, route oral; conditions: in vivo
[32] = Cmax in mouse at 3 mg/kg, po by LC-MS/MS analysis; type: ADME, organism-based; set-up: dose 3 mg/kg, route oral; conditions: in vivo
[33] = target: Cytochrome P450 2D6 (Homo sapiens, UniProt P10635); experiment: Inhibition of CYP2D6; type: ADME; summary of the method: as §2
[34] = Cmax in Sprague-Dawley rat plasma at 3 mg/kg, po and iv by LC-MS/MS analysis; type: ADME, organism-based; set-up: dose 3 mg/kg, route oral; summary of the method: as §4
[35] = Tmax in mouse at 3 mg/kg, po by LC-MS/MS analysis; type: ADME, organism-based; set-up: dose 3 mg/kg, route oral; conditions: in vivo
[36] = target: T2, Histamine H3 receptor; experiment: Binding affinity to human cloned histamine H3 receptor
[37] = Oral bioavailability in Sprague-Dawley rat at 3 mg/kg by LC-MS/MS analysis; type: ADME, organism-based; conditions: in vivo; summary of the method: as §4
[38] = target: hERG (KCNH2) (Homo sapiens, UniProt Q12809); experiment: Inhibition of human ERG at 3 uM by patch-clamp assay
[39] = target: Cytochrome P450 2C9 (Homo sapiens, UniProt P11712); experiment: Inhibition of CYP2C9; type: ADME; summary of the method: as §2
[40] = system: Canis familiaris; experiment: Hepatic blood flow in dog at 3 mg/kg, po by LC-MS/MS analysis; type: ADME, organism-based, Canis lupus familiaris, Liver; set-up: dose 3 mg/kg, route oral; conditions: in vivo
[41] = Clearance in monkey at 3 mg/kg, po by LC-MS/MS analysis; type: ADME, organism-based, Macaca mulatta; set-up: dose 3 mg/kg, route oral; conditions: rhesus monkey, in vivo
[42] = Tmax in Sprague-Dawley rat at 3 mg/kg, po and iv by LC-MS/MS analysis; type: ADME, organism-based; set-up: dose 3 mg/kg, route oral; conditions: in vivo; summary of the method: as §3
[43] = Oral bioavailability in dog at 3 mg/kg by LC-MS/MS analysis; type: ADME, organism-based, Canis lupus familiaris; conditions: in vivo
[44] = Drug uptake in Sprague-Dawley rat brain at 0.3 mg/kg, po after 1 hr; type: ADME, organism-based; set-up: dose 0.3 mg/kg, route oral
Summary of the method: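 Whole-brain concentration measured 1 h after a 0.3 mg/kg oral dose in rat, the time coinciding with the drinking measurement; expressed […].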

[45] = Clearance in Sprague-Dawley rat at 3 mg/kg, po by LC-MS/MS analysis; type: ADME, organism-based; set-up: dose 3 mg/kg, route oral; conditions: in vivo
[46] = Cmax in Sprague-Dawley rat at 3 mg/kg, po by LC-MS/MS analysis; type: ADME, organism-based; set-up: dose 3 mg/kg, route oral; conditions: in vivo; summary of the method: as §4
[47] = system: Rattus norvegicus; experiment: Hepatic blood flow in Sprague-Dawley rat at 3 mg/kg, po by LC-MS/MS analysis; type: ADME, organism-based, Liver; set-up: dose 3 mg/kg, route oral; conditions: in vivo
[48] = system: Rhesus monkey; experiment: Volume of distribution at steady state in monkey at 3 mg/kg, po by LC-MS/MS analysis; type: ADME, organism-based, Macaca mulatta; set-up: dose 3 mg/kg, route oral; conditions: in vivo
[49] = system: Salmonella typhimurium; experiment: Mutagenic activity in Salmonella Typhimurium by micro-Ames assay; type: toxicity, organism-based; conditions: salmonella enterica subsp. enterica serovar typhimurium
[50] = target: Histamine H3 receptor (Rattus norvegicus, UniProt Q9QYN8); experiment: Displacement of N-[3H]-methylhistamine from histamine H3 receptor in rat cortex membranes; type: cell membranes, Membrane
Histamine H3 receptor (Rattus norvegicus, UniProt Q9QYN8), sequence (Q9QYN8 whole entry): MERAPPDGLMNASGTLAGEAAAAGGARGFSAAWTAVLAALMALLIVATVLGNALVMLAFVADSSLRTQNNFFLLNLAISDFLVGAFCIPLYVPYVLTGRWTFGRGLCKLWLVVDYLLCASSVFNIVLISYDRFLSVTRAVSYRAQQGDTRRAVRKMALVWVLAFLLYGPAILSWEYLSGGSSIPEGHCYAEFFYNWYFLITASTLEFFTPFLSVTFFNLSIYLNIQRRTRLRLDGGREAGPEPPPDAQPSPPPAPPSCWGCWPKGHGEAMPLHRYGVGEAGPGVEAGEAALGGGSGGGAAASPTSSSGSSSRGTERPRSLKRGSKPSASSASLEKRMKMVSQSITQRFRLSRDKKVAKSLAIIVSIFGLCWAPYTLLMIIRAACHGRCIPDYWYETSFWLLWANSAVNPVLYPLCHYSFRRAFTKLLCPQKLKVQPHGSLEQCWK

T2 sequence (Q9Y5N1 whole entry): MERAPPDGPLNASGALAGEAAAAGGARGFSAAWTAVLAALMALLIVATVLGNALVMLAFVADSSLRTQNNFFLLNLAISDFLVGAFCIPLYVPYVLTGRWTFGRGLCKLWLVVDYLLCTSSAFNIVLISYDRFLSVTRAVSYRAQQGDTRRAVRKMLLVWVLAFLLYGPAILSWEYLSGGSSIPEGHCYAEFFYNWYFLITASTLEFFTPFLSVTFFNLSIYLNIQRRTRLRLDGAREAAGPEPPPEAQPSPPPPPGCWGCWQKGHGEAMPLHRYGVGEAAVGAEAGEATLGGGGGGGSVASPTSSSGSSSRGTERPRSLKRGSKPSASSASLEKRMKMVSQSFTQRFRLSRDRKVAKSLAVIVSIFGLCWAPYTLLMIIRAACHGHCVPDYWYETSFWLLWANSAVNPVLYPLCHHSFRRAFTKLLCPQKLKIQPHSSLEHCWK
Voltage-gated inwardly rectifying potassium channel KCNH2, sequence (Q12809 whole entry): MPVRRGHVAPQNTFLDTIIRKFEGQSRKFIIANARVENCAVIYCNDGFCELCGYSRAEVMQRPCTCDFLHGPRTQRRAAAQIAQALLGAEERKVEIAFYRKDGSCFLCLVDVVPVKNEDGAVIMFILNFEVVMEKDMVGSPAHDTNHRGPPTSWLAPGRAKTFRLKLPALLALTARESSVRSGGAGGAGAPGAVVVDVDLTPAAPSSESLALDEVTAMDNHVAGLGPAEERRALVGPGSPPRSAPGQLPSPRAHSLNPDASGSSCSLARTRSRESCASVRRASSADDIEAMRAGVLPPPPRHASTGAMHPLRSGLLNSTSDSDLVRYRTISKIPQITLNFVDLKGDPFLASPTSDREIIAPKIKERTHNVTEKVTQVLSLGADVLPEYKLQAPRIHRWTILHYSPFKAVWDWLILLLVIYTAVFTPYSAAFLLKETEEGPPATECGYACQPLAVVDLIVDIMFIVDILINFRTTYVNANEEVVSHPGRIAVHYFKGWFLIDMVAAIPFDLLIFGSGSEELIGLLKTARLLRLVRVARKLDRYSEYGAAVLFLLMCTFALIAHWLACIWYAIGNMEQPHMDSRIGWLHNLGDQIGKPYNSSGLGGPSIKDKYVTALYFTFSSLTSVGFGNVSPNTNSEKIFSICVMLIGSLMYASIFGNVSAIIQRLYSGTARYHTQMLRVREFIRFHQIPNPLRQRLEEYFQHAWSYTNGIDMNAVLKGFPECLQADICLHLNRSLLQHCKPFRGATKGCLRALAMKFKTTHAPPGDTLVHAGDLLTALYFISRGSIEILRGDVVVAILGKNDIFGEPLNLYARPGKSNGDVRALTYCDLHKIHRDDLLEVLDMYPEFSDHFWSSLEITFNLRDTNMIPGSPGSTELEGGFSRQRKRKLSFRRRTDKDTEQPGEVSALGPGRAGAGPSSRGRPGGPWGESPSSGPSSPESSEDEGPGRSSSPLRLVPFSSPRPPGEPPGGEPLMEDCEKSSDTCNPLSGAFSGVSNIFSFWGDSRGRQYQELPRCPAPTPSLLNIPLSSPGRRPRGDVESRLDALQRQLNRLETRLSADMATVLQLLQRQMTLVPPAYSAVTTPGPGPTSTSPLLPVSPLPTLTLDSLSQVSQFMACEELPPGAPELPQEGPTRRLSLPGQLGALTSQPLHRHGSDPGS
hERG (KCNH2), sequence (Q12809 whole entry): as above
Cytochrome P450 3A4, sequence (P08684 whole entry, canonical isoform): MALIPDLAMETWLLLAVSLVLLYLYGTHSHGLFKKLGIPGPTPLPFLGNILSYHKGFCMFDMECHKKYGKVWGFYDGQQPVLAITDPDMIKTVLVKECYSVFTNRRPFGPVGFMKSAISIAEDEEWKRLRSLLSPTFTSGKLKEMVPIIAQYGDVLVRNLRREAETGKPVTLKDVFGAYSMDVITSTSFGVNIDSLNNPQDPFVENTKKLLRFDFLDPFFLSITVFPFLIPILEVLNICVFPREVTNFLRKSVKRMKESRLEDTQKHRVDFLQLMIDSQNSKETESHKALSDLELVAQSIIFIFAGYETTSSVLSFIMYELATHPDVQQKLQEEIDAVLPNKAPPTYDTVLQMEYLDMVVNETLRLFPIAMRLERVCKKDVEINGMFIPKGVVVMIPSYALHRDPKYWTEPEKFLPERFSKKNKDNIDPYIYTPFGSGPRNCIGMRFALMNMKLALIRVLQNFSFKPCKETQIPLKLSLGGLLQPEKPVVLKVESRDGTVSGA
Cytochrome P450 2C19, sequence (P33261 whole entry): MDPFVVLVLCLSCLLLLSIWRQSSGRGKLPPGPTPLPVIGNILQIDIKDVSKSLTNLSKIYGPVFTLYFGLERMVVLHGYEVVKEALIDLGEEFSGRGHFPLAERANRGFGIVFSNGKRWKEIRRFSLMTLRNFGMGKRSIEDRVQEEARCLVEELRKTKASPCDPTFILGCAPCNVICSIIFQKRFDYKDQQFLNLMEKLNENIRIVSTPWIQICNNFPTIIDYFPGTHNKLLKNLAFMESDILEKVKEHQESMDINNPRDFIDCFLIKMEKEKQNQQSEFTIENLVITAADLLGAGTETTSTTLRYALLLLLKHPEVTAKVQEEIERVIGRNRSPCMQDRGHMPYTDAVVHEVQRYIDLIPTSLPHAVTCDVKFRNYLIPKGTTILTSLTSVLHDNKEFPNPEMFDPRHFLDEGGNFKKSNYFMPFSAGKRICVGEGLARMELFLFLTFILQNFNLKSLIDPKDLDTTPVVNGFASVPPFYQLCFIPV
Cytochrome P450 2C9, sequence (P11712 whole entry): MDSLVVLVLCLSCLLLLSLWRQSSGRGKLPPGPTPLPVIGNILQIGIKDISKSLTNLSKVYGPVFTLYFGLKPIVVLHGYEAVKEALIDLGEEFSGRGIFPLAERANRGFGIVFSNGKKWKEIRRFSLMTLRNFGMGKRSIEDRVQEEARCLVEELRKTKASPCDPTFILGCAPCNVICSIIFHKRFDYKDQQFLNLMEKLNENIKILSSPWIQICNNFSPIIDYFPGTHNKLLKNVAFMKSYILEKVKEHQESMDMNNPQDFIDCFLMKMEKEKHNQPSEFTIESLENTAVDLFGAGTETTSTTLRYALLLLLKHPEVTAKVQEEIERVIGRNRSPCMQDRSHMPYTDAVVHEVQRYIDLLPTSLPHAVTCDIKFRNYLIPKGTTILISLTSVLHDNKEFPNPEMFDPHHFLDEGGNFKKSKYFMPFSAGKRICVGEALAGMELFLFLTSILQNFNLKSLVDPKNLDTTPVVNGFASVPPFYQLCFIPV

COCCCS(=O)(=O)c1ccc(-c2ccc(CCN3CCC[C@H]3C)cc2)cc1
Vdss [1]: 2.54 L/kg | fraction unbound [2]: 0.26 | Tmax [3]: 0.8 h | Activity [4]: Non-toxic | Vdss [5]: 2.89 L/kg | Cmax [6]: 600 ng/mL | inhibition in vivo at 0.6 mg/kg [7]: < 20% | IC50 [8]: > 40 µM | half-life [9]: 5 h | IC50 [10]: 11 µM | half-life [11]: 6.9 h | QH [12]: 14% | Vdss [13]: 7.54 L/kg | IC50 [14]: > 40 µM | Vdss [15]: 7.5 L/kg | Cmax [16]: 550 ng/mL | IC50 [17]: 0.0007 µM | half-life [18]: 1.5 h | CL/F [19]: 72.7 mL/min/kg | bioavailability [20]: 35.4% | CL/F [21]: 13.7 mL/min/kg | IC50 [22]: > 40 µM | fraction unbound [23]: 0.26 | half-life [24]: 1.9 h | Activity [25]: Toxic | Tmax [26]: 2.3 h | bioavailability [27]: 67.5% | Kp [28]: 3.3 | half-life [29]: 1.9 h | minimal effective dose [30]: 0.3 mg/kg | QH [31]: 78% | Cmax [32]: 80 ng/mL | IC50 [33]: > 40 µM | Cmax [34]: 104 ng/mL | Tmax [35]: 1 h | Ki [36]: 0.0042 µM | bioavailability [37]: 27.3% | inhibition at 3 µM [38]: 14% | IC50 [39]: > 40 µM | QH [40]: 43% | CL/F [41]: 6.17 mL/min/kg | Tmax [42]: 0.5 h | bioavailability [43]: 100% | concentration at 1 h [44]: 17 ng/g | CL/F [45]: 74.3 mL/min/kg | Cmax [46]: 100 ng/mL | QH [47]: 106% | Vdss [48]: 2.16 L/kg | Activity [49]: Non-toxic | Ki [50]: 0.0007 µM
